Here are results for 22 compounds from ChEMBL document CHEMBL3271953, “Bridged aminotetralins. 4. Resolution of potent analgesics of the bridged aminotetralin type” (J Med Chem, 1976).

The source made the active and inactive calls.

Series [1] has as its system Rattus norvegicus. Kind of series: Analgesic activity in ip dosed Charles River rat by tail flick test. The class given is functional. In outline: (§1)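 D'Amour-Smith rat tail-flick test. Compounds were given ip, im or po, and analgesic ED50 was derived. Doses are expressed as mg of base per kg and given as the hydrochloride or hydrobromide salt or as the free base. Some ED50s rest on two doses only.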
In general terms: In hot-plate and tail-flick tests a longer latency is read as antinociception.

Series [2] concerns Rattus norvegicus. Put plainly: Analgesic activity in im dosed Charles River rat by tail flick test. The class given is functional. In outline:
as §1

Series [3] relates to Rattus norvegicus. Kind of series: Analgesic activity in po dosed Charles River rat by tail flick test. The format is functional. In outline:
as §1

The test system of series [4] is Rhesus monkey. Kind of series: Narcotic antagonism activity in morphine-dependent rhesus monkey assessed as precipitation of withdrawal symptoms at 0.5 to 1 mg/kg, im. The format is functional, organism-based. The settings on record: Macaca mulatta.
Series [5] deals with Rhesus monkey. Put plainly: Narcotic antagonism activity in morphine-dependent rhesus monkey assessed as precipitation of withdrawal symptoms at 1 mg/kg, im measured for 10 hrs. The format is functional, organism-based. Also noted: dose 1 mg/kg. The settings on record: Macaca mulatta.
The subject of series [6] is Rhesus monkey. Kind of series: Analgesic activity in monkey assessed as increase in shock threshold at 0.06 mg/kg, im. Conditions: Macaca mulatta. Also noted: dose 0.06 mg/kg. The format is functional, organism-based.
The subject of series [7] is Rhesus monkey. Kind of series: Analgesic activity in po dosed monkey assessed as increase in shock threshold. The class given is functional, organism-based. Conditions: Macaca mulatta.
Series [8] is filed under the species Rattus norvegicus. Put plainly: Ratio of morphine ED50 to compound ED50 for analgesic activity in Charles River rat by tail flick test. The class given is functional.
For series [9], the system named is Rattus norvegicus. Kind of series: Analgesic activity in Charles River rat at 20 mg/kg, po by tail flick test. The format is functional, organism-based. Also noted: dose 20 mg/kg.
The test system of series [10] is Rattus norvegicus. Put plainly: Ratio of morphine ED50 to compound ED50 for analgesic activity in po dosed Charles River rat by tail flick test. The class given is functional.
Series [11] can be described thus: Acute toxicity in po dosed rat. The format is organism-based. Conditions: in vivo. In outline:
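Acute toxicity in rats after oral dosing, expressed as an LD50 in mg/kg.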

Where [12] appears, read: Rattus norvegicus, Charles River, Tail, im, read-out: ED50.
Where [13] appears, read: Rattus norvegicus, Charles River, Tail, po, read-out: ED50.
[14] abbreviates: Rattus norvegicus, Charles River, Tail, ip, read-out: ED50.

For `CC[C@@]12CCCCCC(Cc3ccc(O)cc31)[C@@H]2N` (mixture of isomers), the ED50 – broadly, the dose at which the effect has come halfway, by size or by number of responders – is 3.7 mg/kg with Rattus norvegicus [1], 0.25 mg/kg in the series on Rattus norvegicus [2] and 10 mg/kg in the series on Rattus norvegicus [3].

Take `COc1ccc2c(c1)[C@@]1(C)CCCCCC(C2)[C@@H]1N.Cl` (stereo in doubt; (-)-5): the ED50 with Rattus norvegicus [1] was 2 mg/kg; in the series on Rattus norvegicus [2] (setting [12]) it was 4.5 mg/kg; with Rattus norvegicus [3] (setting [13]), 3.5 mg/kg.

Take `C[C@@]12CCCCCC(Cc3ccc(O)cc31)[C@@H]2N` (stereo in doubt; (-)-6): the result in the series with Rhesus monkey [4], in the series with Rhesus monkey [5] and in the series on Rhesus monkey [6] was Active. In addition, the Activity result with Rhesus monkey [7] was “Dose-dependent effect”.

In the case of `CC[C@@]12CC/C=C\CC(Cc3ccc(O)cc31)[C@@H]2N.Cl` (stereo in doubt; (+)-4), the ED50 in the series with Rattus norvegicus [1] stood at 0.8 mg/kg; in the series with Rattus norvegicus [2], 0.195 mg/kg; with Rattus norvegicus [3] (setting [13]), 5 mg/kg. For the same compound, in the series listed under Rattus norvegicus [8], the “Ratio ED50” value is given as “<=15”.

For `CC[C@@]12CCCCCC(Cc3ccc(OC)cc31)[C@@H]2N` (mixture of isomers), the outcome with Rattus norvegicus [9] was Active.

For `CC[C@@]12CC/C=C\CC(Cc3ccc(OC)cc31)[C@@H]2N.Cl` (stereo in doubt; (+)-3), the values for the ED50 with Rattus norvegicus [1] (setting [14]) and in the series with Rattus norvegicus [2] (setting [12]) were 3.75 mg/kg and 12.5 mg/kg, respectively.

As for `CC[C@@]12CCCCCC(Cc3ccc(OC)cc31)[C@@H]2N.Cl` (stereo in doubt; (-)-1), the ED50 worked out at 3.3 mg/kg in the series with Rattus norvegicus [1], 3.5 mg/kg in the series with Rattus norvegicus [2] and 7.5 mg/kg in the series on Rattus norvegicus [3].

On to `CC[C@@]12CCCCCC(Cc3ccc(O)cc31)[C@@H]2N` (stereo in doubt; (+)-2), for which the ED50 in the series on Rattus norvegicus [1] is 7.5 mg/kg; in the series with Rattus norvegicus [2], 2 mg/kg; in the series with Rattus norvegicus [3] it was 80 mg/kg.

For `Br.C[C@@]12CCCCCC(Cc3ccc(O)cc31)[C@@H]2N` (mixture of isomers), the ED50 in the series on Rattus norvegicus [1] stood at 1.11 mg/kg; with Rattus norvegicus [2] it was 0.45 mg/kg; with Rattus norvegicus [3], 10 mg/kg.

For `CN1CC[C@]23c4c5ccc(O)c4O[C@H]2[C@@H](O)C=C[C@H]3[C@H]1C5` [MORPHINE], the ED50 in the series with Rattus norvegicus [1] (setting [14]) turned out to be 4.43 mg/kg; in the series on Rattus norvegicus [2] (setting [12]), 1.57 mg/kg; in the series with Rattus norvegicus [3] (setting [13]), 15.9 mg/kg.

Regarding `CC[C@@]12CCCCCC(Cc3ccc(O)cc31)[C@@H]2N` (stereo in doubt; (-)-2), the median effective dose (ED50) with Rattus norvegicus [1] was determined as 0.5 mg/kg; with Rattus norvegicus [2], 0.1 mg/kg; in the series with Rattus norvegicus [3] it was 3.5 mg/kg. For the same compound, the “Ratio ED50” value in the series listed under Rattus norvegicus [8] is given as “<=15”.

On to `CC[C@@]12CC/C=C\CC(Cc3ccc(O)cc31)[C@@H]2N.Cl` (stereo in doubt; (-)-4), for which the figures for the ED50 with Rattus norvegicus [1] and in the series on Rattus norvegicus [2] were 9 mg/kg and 4 mg/kg, respectively.

For the compound `CC[C@@]12CCCCCC(Cc3ccc(OC)cc31)[C@@H]2N.Cl` (stereo in doubt; (+)-1), the ED50 was determined as 10 mg/kg with Rattus norvegicus [1], 10 mg/kg with Rattus norvegicus [2] and 30 mg/kg in the series on Rattus norvegicus [3].

In the case of `CC[C@@]12CCCCCC(Cc3ccc(OC)cc31)[C@@H]2N.Cl` (mixture of isomers), the ED50 with Rattus norvegicus [1] came out at 3.5 mg/kg; in the series on Rattus norvegicus [2], 12 mg/kg.

As to `CC[C@@]12CC/C=C\CC(Cc3ccc(O)cc31)[C@@H]2N.Cl` (mixture of isomers), the 50% effective dose (ED50) in the series with Rattus norvegicus [1] worked out at 1.75 mg/kg.

Consider `Br.C[C@@]12CCCCCC(Cc3ccc(O)cc31)[C@@H]2N` (stereo in doubt; (+)-6), for which the ED50 in the series on Rattus norvegicus [1] was more than 100 mg/kg; in the series with Rattus norvegicus [2], 95 mg/kg.

As to `COc1ccc2c(c1)[C@@]1(C)CCCCCC(C2)[C@@H]1N.Cl` (stereo in doubt; (+)-5), in the series on Rattus norvegicus [1], the ED50 is more than 25 mg/kg.

On to `CC[C@@]12CC/C=C\CC(Cc3ccc(OC)cc31)[C@@H]2N.Cl` (mixture of isomers), for which the ED50 in the series with Rattus norvegicus [1] is 4.2 mg/kg.

Regarding `CC[C@@]12CC/C=C\CC(Cc3ccc(OC)cc31)[C@@H]2N.Cl` (stereo in doubt; (-)-3), the ED50 in the series on Rattus norvegicus [1] is more than 6.25 mg/kg.

On to `C[C@@]12CCCCCC(Cc3ccc(OC(=O)C4CC4)cc31)[C@@H]2N.Cl`, for which the ED50 in the series with Rattus norvegicus [1] (setting [14]) is 1.5 mg/kg; with Rattus norvegicus [2] (setting [12]), 0.45 mg/kg.

On to `Br.C[C@@]12CCCCCC(Cc3ccc(O)cc31)[C@@H]2N` (stereo in doubt; (-)-6), for which the “Ratio ED50” value in the series with Rattus norvegicus [10] is on record as 8; in the series filed under Rattus norvegicus [8], “<=15”. Further, the ED50 with Rattus norvegicus [1] stood at 0.53 mg/kg; in the series on Rattus norvegicus [2], 0.12 mg/kg; with Rattus norvegicus [3] it was 2.05 mg/kg. Further, the LD50 (usually the dose expected to kill half of the subjects tested) in series [11] was determined as 200 mg/kg.

Consider `COc1ccc2c(c1)[C@@]1(C)CCCCCC(C2)[C@@H]1N.Cl` (mixture of isomers), for which the ED50 in the series with Rattus norvegicus [1] stood at 4.88 mg/kg.
